What was measured:
[1] = system: healthy male subjects; assay: ECG, QTcF interval; format: in vivo, human
Procedure, shortened: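 Randomized, double-blind, placebo-controlled single ascending dose study in healthy men, dosed 3–200 mg after an overnight fast. 12-lead ECGs were recorded in triplicate, 1 min apart, after 5 min rest in the semi-recumbent position, at scheduled times. QTc and other intervals were derived automatically from the digital ECGs by the Marquette 12SL algorithm.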

[2] = system: rats; assay: Preclinical multiple dose toxicology study in rats; format: in vivo
[3] = system: healthy male subjects; assay: NeuroCart saccadic eye movement; format: in vivo, human; conditions: 12-hour post-dose period
Procedure, shortened: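 Fasted healthy men were tested twice pre-dose and at 0.5–10 h post-dose with the head fixed 58 cm from the screen. Subjects followed a dot jumping about 15 degrees to either side. Fifteen saccades were recorded at random 3–6 s intervals. Peak velocity (deg/s) was averaged over artefact-free saccades. Change from baseline over 12 h was analysed by MMRM against pooled placebo.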

[4] = system: healthy male subjects; assay: VAS Bond and Lader; format: in vivo, human; conditions: 12-hour post-dose period
Procedure, shortened: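 Subjects marked 16 horizontal 100 mm visual analogue scales twice pre-dose and at 0.5–10 h after a single dose or placebo. Three factors were derived: alertness from 9 scores, mood from 5 and calmness from 2. Change from baseline over 12 h was analysed by MMRM against pooled placebo, with baseline as covariate.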

[5] = Preclinical pharmacokinetic studies; format: in vivo; conditions: dogs and rats, oral administration
[6] = target: T1, α1A‐adrenoceptor (Homo sapiens, UniProt P35348); assay: In vitro binding affinity, α1A-adrenoceptor; conditions: read-out: Ki, α1A-adrenoceptor; preclinical in vitro panel
T1 sequence (P35348 1-466): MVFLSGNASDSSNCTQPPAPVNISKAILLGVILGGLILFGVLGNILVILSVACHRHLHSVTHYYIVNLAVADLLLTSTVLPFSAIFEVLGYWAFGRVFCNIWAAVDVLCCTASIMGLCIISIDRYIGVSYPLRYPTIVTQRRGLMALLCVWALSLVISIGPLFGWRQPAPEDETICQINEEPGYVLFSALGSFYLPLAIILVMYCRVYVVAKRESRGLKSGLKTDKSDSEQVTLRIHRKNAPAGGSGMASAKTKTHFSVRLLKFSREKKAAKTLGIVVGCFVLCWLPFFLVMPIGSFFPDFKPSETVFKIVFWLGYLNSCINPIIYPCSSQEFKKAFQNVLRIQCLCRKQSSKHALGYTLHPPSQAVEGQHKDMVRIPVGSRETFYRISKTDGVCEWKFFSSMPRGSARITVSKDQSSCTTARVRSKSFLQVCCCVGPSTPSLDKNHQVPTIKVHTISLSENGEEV

[7] = target: μ receptor (Homo sapiens, UniProt P35372); assay: In vitro binding affinity, μ receptor
[8] = system: healthy male subjects; assay: VAS Bowdle; format: in vivo, human; conditions: 12-hour post-dose period
Procedure, shortened: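 Psychedelic effects were rated on 13 lines scored from 0 (not at all) to 100 mm (extremely), twice pre-dose and at 0.5–10 h post-dose. Change from baseline over 12 h was analysed by MMRM with baseline as covariate. The 3 mg dose group, not placebo, served as the reference.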

[9] = system: healthy male subjects; assay: Orthostatic hypotension; format: in vivo, human
[10] = system: dopamine release induced by infusion of NMDA in the striatum; assay: NMDA-induced dopamine release in the striatum; format: in vivo; conditions: rats, oral dose of 10 mg/kg
[11] = target: hERG channel (Homo sapiens, UniProt Q12809); assay: In vitro hERG channel testing; format: biochemical
[12] = target: sigma non‐opioid intracellular receptor 1 (Homo sapiens, UniProt Q99720); assay: In vitro binding affinity, sigma non-opioid intracellular receptor 1
[13] = system: dogs; assay: Preclinical multiple dose toxicology study in dogs; format: in vivo

μ receptor, sequence (P35372 whole entry): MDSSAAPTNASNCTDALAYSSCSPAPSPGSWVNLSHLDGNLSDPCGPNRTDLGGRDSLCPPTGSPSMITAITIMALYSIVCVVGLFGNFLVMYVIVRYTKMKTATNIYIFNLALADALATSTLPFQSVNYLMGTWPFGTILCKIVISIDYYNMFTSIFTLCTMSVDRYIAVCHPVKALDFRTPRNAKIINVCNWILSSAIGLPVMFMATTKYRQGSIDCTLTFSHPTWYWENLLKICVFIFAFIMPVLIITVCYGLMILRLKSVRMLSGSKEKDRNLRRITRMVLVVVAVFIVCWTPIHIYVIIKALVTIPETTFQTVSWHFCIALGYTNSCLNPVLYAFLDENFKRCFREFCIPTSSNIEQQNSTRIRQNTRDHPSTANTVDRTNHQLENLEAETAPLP
hERG channel, sequence (Q12809 whole entry): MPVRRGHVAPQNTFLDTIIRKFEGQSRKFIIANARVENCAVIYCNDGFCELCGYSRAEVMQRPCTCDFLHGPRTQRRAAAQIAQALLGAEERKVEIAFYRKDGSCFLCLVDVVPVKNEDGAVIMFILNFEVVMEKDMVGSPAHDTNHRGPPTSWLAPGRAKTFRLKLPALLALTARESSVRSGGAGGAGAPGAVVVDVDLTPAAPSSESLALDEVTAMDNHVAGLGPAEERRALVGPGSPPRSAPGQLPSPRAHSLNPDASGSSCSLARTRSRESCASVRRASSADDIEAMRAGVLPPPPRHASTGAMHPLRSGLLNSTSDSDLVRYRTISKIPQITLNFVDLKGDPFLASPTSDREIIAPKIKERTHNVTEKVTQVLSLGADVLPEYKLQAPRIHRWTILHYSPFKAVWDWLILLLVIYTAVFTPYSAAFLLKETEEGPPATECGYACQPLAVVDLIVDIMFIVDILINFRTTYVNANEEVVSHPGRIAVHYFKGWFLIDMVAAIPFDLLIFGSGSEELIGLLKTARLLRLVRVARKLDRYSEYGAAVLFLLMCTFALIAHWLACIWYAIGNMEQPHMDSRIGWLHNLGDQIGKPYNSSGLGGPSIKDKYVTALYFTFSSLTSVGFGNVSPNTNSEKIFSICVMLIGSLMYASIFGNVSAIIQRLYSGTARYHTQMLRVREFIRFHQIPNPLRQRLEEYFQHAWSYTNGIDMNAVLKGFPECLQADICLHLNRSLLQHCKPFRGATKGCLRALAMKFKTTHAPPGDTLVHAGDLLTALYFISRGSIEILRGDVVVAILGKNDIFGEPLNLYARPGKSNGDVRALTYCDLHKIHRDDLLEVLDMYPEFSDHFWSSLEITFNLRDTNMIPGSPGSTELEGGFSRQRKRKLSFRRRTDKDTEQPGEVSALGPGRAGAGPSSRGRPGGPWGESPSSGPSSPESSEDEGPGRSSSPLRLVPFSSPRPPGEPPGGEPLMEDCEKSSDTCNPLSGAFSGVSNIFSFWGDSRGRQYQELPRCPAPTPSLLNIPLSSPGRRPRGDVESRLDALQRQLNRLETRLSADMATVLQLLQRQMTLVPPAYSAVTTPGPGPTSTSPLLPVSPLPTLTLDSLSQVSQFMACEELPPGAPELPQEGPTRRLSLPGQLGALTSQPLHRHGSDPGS
sigma non‐opioid intracellular receptor 1, sequence (Q99720 whole entry, species assumed): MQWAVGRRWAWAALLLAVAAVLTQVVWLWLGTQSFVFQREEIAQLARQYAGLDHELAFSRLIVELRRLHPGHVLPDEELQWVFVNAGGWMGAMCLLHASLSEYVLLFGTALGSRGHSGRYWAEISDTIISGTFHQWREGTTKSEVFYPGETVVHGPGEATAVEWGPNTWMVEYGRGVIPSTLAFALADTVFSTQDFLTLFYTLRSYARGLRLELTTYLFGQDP

CN1CCC23CCCCC2C1Cc1ccc(C(N)=O)cc13 (stereo not drawn) [ALKS 7119, (9α, 13α)‐17‐methylmorphinan‐3‐carboxamide]
Subjects with QTcF increases from baseline of 30–60 ms ([1]; all ALKS 7119 groups, only at 50 mg or higher, none in placebo): 8.8%
QTcF interval increases compared to baseline ([1]; doses of ≥50 mg): 30 to 60 ms
Highest individual QTcF value ([1]; subject treated with 200 mg): 475 ms
Increase of QTcF compared to baseline at highest individual value ([1]; subject treated with 200 mg): 33 ms
human equivalent dose (HED) of NOAEL ([2]; rat NOAEL, body surface area extrapolation per FDA guidelines): 96 mg
NOAEL ([2]; rats, multiple dose toxicology): 10 mg/kg
Saccadic peak velocity, LSM CFB ([3]; 3 mg single oral dose): −16.15 deg/s
Saccadic peak velocity, LSM CFB ([3]; 10 mg single oral dose): 1.46 deg/s
Saccadic peak velocity, LSM CFB ([3]; 25 mg single oral dose): 6.12 deg/s
Saccadic peak velocity, LSM CFB ([3]; 50 mg single oral dose): 2.91 deg/s
Saccadic peak velocity, LSM CFB ([3]; 75 mg single oral dose): −5.63 deg/s
Saccadic peak velocity, LSM CFB ([3]; 100 mg single oral dose): 13.25 deg/s
Saccadic peak velocity, LSM CFB ([3]; 125 mg single oral dose): 5.98 deg/s
Saccadic peak velocity, LSM CFB ([3]; 150 mg single oral dose): 18.15 deg/s
Saccadic peak velocity, LSM CFB ([3]; 175 mg single oral dose): 5.26 deg/s
Saccadic peak velocity, LSM CFB ([3]; 200 mg single oral dose): −0.64 deg/s
VAS Bond and Lader “calmness”, LSM CFB ([4]; 3 mg single oral dose): 6.65 mm
VAS Bond and Lader “mood”, LSM CFB ([4]; 3 mg single oral dose): 6.17 mm
VAS Bond and Lader “subjective alertness”, LSM CFB ([4]; 3 mg single oral dose): 1.64 mm
VAS Bond and Lader “calmness”, LSM CFB ([4]; 10 mg single oral dose): −0.31 mm
VAS Bond and Lader “mood”, LSM CFB ([4]; 10 mg single oral dose): −0.04 mm
VAS Bond and Lader “subjective alertness”, LSM CFB ([4]; 10 mg single oral dose): 0.03 mm
VAS Bond and Lader “calmness”, LSM CFB ([4]; 25 mg single oral dose): −0.57 mm
VAS Bond and Lader “mood”, LSM CFB ([4]; 25 mg single oral dose): −0.14 mm
VAS Bond and Lader “subjective alertness”, LSM CFB ([4]; 25 mg single oral dose): 0.26 mm
VAS Bond and Lader “calmness”, LSM CFB ([4]; 50 mg single oral dose): 3.6 mm
VAS Bond and Lader “mood”, LSM CFB ([4]; 50 mg single oral dose): 4.47 mm
VAS Bond and Lader “subjective alertness”, LSM CFB ([4]; 50 mg single oral dose): 0.96 mm
VAS Bond and Lader “calmness”, LSM CFB ([4]; 75 mg single oral dose): 0.26 mm
VAS Bond and Lader “mood”, LSM CFB ([4]; 75 mg single oral dose): −0.82 mm
VAS Bond and Lader “subjective alertness”, LSM CFB ([4]; 75 mg single oral dose): −1.02 mm
VAS Bond and Lader “calmness”, LSM CFB ([4]; 100 mg single oral dose): 0.58 mm
VAS Bond and Lader “mood”, LSM CFB ([4]; 100 mg single oral dose): 0.56 mm
VAS Bond and Lader “subjective alertness”, LSM CFB ([4]; 100 mg single oral dose): 0.57 mm
VAS Bond and Lader “calmness”, LSM CFB ([4]; 125 mg single oral dose): 0.46 mm
VAS Bond and Lader “mood”, LSM CFB ([4]; 125 mg single oral dose): 1.63 mm
VAS Bond and Lader “subjective alertness”, LSM CFB ([4]; 125 mg single oral dose): −0.56 mm
VAS Bond and Lader “calmness”, LSM CFB ([4]; 150 mg single oral dose): 2.59 mm
VAS Bond and Lader “mood”, LSM CFB ([4]; 150 mg single oral dose): 3.35 mm
VAS Bond and Lader “subjective alertness”, LSM CFB ([4]; 150 mg single oral dose): 1.94 mm
VAS Bond and Lader “calmness”, LSM CFB ([4]; 175 mg single oral dose): 0.08 mm
VAS Bond and Lader “mood”, LSM CFB ([4]; 175 mg single oral dose): 0.11 mm
VAS Bond and Lader “subjective alertness”, LSM CFB ([4]; 175 mg single oral dose): −1.17 mm
VAS Bond and Lader “calmness”, LSM CFB ([4]; 200 mg single oral dose): 0.68 mm
VAS Bond and Lader “mood”, LSM CFB ([4]; 200 mg single oral dose): 0.51 mm
VAS Bond and Lader “subjective alertness”, LSM CFB ([4]; 200 mg single oral dose): 0.09 mm
median time to maximum plasma concentration (tmax) [5]: 30 min
Ki [6]: 0.98 µM
Affinity for μ receptor lower than for SERT [7]: 17 fold
Ki ([7]; read-out: Ki, μ receptor, preclinical in vitro panel): 0.6 µM
VAS Bowdle “external perception”, LSM CFB ([8]; 3 mg single oral dose): 0.00
VAS Bowdle “feeling high”, LSM CFB ([8]; 3 mg single oral dose): 0.00
VAS Bowdle “internal perception”, LSM CFB ([8]; 3 mg single oral dose): 0.00
VAS Bowdle “external perception”, LSM CFB ([8]; 10 mg single oral dose): 0.00
VAS Bowdle “feeling high”, LSM CFB ([8]; 10 mg single oral dose): 0.00
VAS Bowdle “internal perception”, LSM CFB ([8]; 10 mg single oral dose): 0.00
VAS Bowdle “external perception”, LSM CFB ([8]; 25 mg single oral dose): 0.00
VAS Bowdle “feeling high”, LSM CFB ([8]; 25 mg single oral dose): 0.00
VAS Bowdle “internal perception”, LSM CFB ([8]; 25 mg single oral dose): 0.00
VAS Bowdle “external perception”, LSM CFB ([8]; 50 mg single oral dose): 0.00
VAS Bowdle “feeling high”, LSM CFB ([8]; 50 mg single oral dose): 0.00
VAS Bowdle “internal perception”, LSM CFB ([8]; 50 mg single oral dose): 0.00
VAS Bowdle “external perception”, LSM CFB ([8]; 75 mg single oral dose): 0.00
VAS Bowdle “feeling high”, LSM CFB ([8]; 75 mg single oral dose): 0.00
VAS Bowdle “internal perception”, LSM CFB ([8]; 75 mg single oral dose): 0.00
VAS Bowdle “external perception”, LSM CFB ([8]; 100 mg single oral dose): 0.00
VAS Bowdle “feeling high”, LSM CFB ([8]; 100 mg single oral dose): 0.00
VAS Bowdle “internal perception”, LSM CFB ([8]; 100 mg single oral dose): 0.00
VAS Bowdle “external perception”, LSM CFB ([8]; 125 mg single oral dose): 0.00
VAS Bowdle “feeling high”, LSM CFB ([8]; 125 mg single oral dose): 0.00
VAS Bowdle “internal perception”, LSM CFB ([8]; 125 mg single oral dose): 0.00
VAS Bowdle “external perception”, LSM CFB ([8]; 150 mg single oral dose): 0.00
VAS Bowdle “feeling high”, LSM CFB ([8]; 150 mg single oral dose): 0.00
VAS Bowdle “internal perception”, LSM CFB ([8]; 150 mg single oral dose): 0.00
VAS Bowdle “external perception”, LSM CFB ([8]; 175 mg single oral dose): 0.00
VAS Bowdle “feeling high”, LSM CFB ([8]; 175 mg single oral dose): 0.00
VAS Bowdle “internal perception”, LSM CFB ([8]; 175 mg single oral dose): 0.00
VAS Bowdle “external perception”, LSM CFB ([8]; 200 mg single oral dose): 0.00
VAS Bowdle “feeling high”, LSM CFB ([8]; 200 mg single oral dose): 0.00
VAS Bowdle “internal perception”, LSM CFB ([8]; 200 mg single oral dose): 0.00
Incidence of orthostatic hypotension ([9]; 200 mg dosing group, three subjects): 37.5%
Incidence of orthostatic hypotension ([9]; all ALKS 7119 dose groups (placebo 15%)): 17.5%
Effect on dopamine release induced by NMDA infusion in the striatum [10]: completely blocked dopamine release
hERG IC50 [11]: 54.3488 mg/L
IC50 ([11]; read-out: hERG IC50): 191 µM
Affinity for sigma non-opioid intracellular receptor 1 lower than for SERT [12]: 900 fold
human equivalent dose (HED) of NOAEL ([13]; dog NOAEL): 97.2 mg
NOAEL ([13]; dogs, multiple dose toxicology): 3 mg/kg

— paper PMC9302689 (British Journal of Clinical Pharmacology, 2022)
